Among the data in ChEMBL document CHEMBL1154300, “Monoterpenoid indole alkaloids from Alstonia yunnanensis” (J Nat Prod, 2009) are inhibition and IC50 values, retold here.

In experiment [1] the target is T1, Polyunsaturated fatty acid 5-lipoxygenase (Homo sapiens) (UniProt P09917).
T1 sequence (whole entry): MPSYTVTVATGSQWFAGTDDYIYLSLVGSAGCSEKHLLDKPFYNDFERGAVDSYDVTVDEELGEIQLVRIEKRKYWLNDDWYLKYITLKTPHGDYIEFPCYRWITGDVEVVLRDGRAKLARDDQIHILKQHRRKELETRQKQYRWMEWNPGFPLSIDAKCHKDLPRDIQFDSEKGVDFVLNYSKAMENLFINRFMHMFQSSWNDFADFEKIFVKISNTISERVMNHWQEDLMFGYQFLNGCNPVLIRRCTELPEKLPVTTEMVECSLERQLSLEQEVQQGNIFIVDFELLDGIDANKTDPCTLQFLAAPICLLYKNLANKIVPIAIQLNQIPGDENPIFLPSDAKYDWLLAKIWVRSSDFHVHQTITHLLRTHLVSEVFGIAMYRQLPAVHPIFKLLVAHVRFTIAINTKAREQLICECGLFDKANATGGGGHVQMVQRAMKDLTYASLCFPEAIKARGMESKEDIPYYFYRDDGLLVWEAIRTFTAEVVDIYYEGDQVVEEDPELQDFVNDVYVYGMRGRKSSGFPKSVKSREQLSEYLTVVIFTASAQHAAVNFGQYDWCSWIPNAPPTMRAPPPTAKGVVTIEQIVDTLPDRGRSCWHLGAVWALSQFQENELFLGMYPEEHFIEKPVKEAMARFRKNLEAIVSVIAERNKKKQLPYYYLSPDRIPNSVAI
Briefly: Inhibition of 5-LOX at 100 uM after 5 mins. The procedure, abridged:
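Tested in an anti-inflammatory panel against Cox-1, Cox-2 and 5-Lox.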

For another experiment, the system named is PANC-1. Description: Cytotoxicity against human PANC1 cells after 48 hrs by MTT assay. It counts as functional, cell-based. Particulars: PANC-1, 48 h. In general terms: Formazan colour is commonly taken as a measure of viable cells.
Experiment [2] deals with Prostaglandin G/H synthase 1 (Homo sapiens) (UniProt P23219). Particulars: at 100 µM.
Prostaglandin G/H synthase 1 (Homo sapiens), sequence (P23219 whole entry): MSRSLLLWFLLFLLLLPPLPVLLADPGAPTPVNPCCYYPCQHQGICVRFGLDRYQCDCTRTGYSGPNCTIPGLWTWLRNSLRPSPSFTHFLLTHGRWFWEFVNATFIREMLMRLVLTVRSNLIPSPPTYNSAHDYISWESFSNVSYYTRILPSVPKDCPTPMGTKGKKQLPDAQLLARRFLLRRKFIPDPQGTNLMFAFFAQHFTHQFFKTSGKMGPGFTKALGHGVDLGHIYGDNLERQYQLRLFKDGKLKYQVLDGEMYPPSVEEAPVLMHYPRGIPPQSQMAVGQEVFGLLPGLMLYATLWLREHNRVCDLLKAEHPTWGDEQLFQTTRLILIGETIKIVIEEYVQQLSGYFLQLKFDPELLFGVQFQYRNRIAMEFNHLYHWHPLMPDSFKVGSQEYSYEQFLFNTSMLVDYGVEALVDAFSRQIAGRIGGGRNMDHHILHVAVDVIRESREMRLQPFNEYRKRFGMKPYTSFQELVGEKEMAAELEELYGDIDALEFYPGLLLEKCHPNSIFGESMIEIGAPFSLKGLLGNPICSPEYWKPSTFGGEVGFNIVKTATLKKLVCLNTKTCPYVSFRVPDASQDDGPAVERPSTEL
The next experiment has as its system HL-60. Briefly: Cytotoxicity against human HL60 cells after 48 hrs by MTT assay. Particulars: HL-60, 48 h. It counts as functional, cell-based.

One may read the inhibition as the change of the read-out against control, counted positive when it falls. Low readings indicate little suppression, high ones strong suppression. As usually defined, the IC50 is the concentration that inhibits the measured activity by half. Low readings indicate greater potency, high ones weaker potency.

As to `CC(=O)OC1C2C3C[C@H]4C5=[N+](C)c6ccccc6[C@]51C[C@@H]2[N+]4([O-])[C@@H](C)[C@@H]3C(=O)[O-]` (some centres not stated), the results for the inhibition in experiment [1] and in experiment [2] were less than 0% and 45%, respectively. Besides, the IC50 in the experiment on PANC-1 and in the experiment with HL-60 was greater than 40 µM in each case.

Turning to `CO[C@@H]1O[C@@H](O)[C@@H]2C3C[C@H]4c5[nH]c6ccccc6c5C[C@@H]2N4[C@@H](C)[C@H]31` [ALSTOYUNINE A], the inhibition in experiment [1] turned out to be 38.4%; in experiment [2] it was 27.8%. The IC50 in the experiment with PANC-1 and in the experiment on HL-60 was greater than 40 µM each time.

As for `CO[C@@H]1O[C@@H](O)[C@H]2C3C[C@H]4c5[nH]c6ccccc6c5C[C@@H]([C@@H]31)N4[C@H]2C` [ALSTOYUNINE B], the figures for the inhibition in experiment [1] and in experiment [2] were 33.5% and 26.8%, respectively. Moreover, the half-maximal inhibitory concentration (IC50) in the experiment with PANC-1 and in the experiment on HL-60 was greater than 40 µM throughout.

Take `CC(=O)OC1C2C3C[C@H]4C5=[N+]([O-])c6ccccc6[C@]51C[C@@H]2[N+]4([O-])[C@@H](C)[C@@H]3C(=O)O` (some centres not stated) [ALSTOYUNINE D]: the inhibition in experiment [1] is less than 0%; in experiment [2], 39.3%. Besides, the half-inhibitory concentration (IC50) with PANC-1 and with HL-60 was greater than 40 µM in each case.

In the case of `C/C=C1/C[N+]2([O-])[C@H]3CC1C1C(OC(C)=O)[C@@]4(C[C@@H]12)C3=Nc1ccccc14` (some centres not stated) [ALSTOYUNINE E], the inhibition in experiment [1] amounted to 77.2%; in experiment [2], 41.8%. In addition, the half-inhibitory concentration (IC50) in the experiment on PANC-1 and with HL-60 was greater than 40 µM each time.

For `COC(C)[C@H]1C2C[C@H]3C4=Nc5ccccc5[C@]45C[C@@H](C2C5OC(C)=O)N3[C@@H]1O` (some centres not stated) [ALSTOYUNINE F], the figures for the inhibition in experiment [1] and in experiment [2] were 61.8% and 39.8%, respectively. Moreover, the IC50 amounted to 21.7 µM with PANC-1 and 3.89 µM in the experiment with HL-60.

In the case of `CC[C@@]12CC(C(=O)OC)=C3Nc4cc(OC)ccc4[C@@]34CCN(C(=O)[C@@H]3O[C@@H]31)[C@@H]24` [ALSTOYUNINE G], the values for the inhibition in experiment [1] and in experiment [2] were less than 0% and 37.2%, respectively. The IC50 in the experiment on PANC-1 and with HL-60 was greater than 40 µM throughout.

With `CC[C@@]12CC(C(=O)OC)=C3Nc4cc(OC)ccc4[C@@]34CCN(C[C@@H](Cl)[C@@H]1O)[C@@H]24` [ALSTOYUNINE H], the inhibition is 0.84% in experiment [1] and less than 0% in experiment [2]. For the same molecule, the half-maximal inhibitory concentration (IC50) in the experiment on PANC-1 and in the experiment with HL-60 was greater than 40 µM in each case.
